Tests used:
Assay type in all cases: functional
Details in all cases: read-out: IZ
Proteus vulgaris [1] = experiment: Antimicrobial activity against Proteus vulgaris at 25 ug/ml after 24 hrs by agar diffusion method
In short: (§1)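 Agar well diffusion: petri plates (9 cm) with about 9 ml nutrient agar, seeded with the test organism. Wells cut with a cork borer and loaded with test compound at 25, 50, 75 or 100 per ml; tetracycline as control. Incubated 37 °C for 24 h; average inhibition-zone diameter around wells measured (mm).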

Proteus vulgaris [2] = experiment: Antimicrobial activity against Proteus vulgaris at 50 ug/ml after 24 hrs by agar diffusion method; in short: as §1
Proteus vulgaris [3] = experiment: Antimicrobial activity against Proteus vulgaris at 75 ug/ml after 24 hrs by agar diffusion method; in short: as §1
Proteus vulgaris [4] = experiment: Antimicrobial activity against Proteus vulgaris at 100 ug/ml after 24 hrs by agar diffusion method; in short: as §1
Proteus mirabilis [5] = experiment: Antimicrobial activity against Proteus mirabilis at 25 ug/ml after 24 hrs by agar diffusion method; in short: as §1
Proteus mirabilis [6] = experiment: Antimicrobial activity against Proteus mirabilis at 50 ug/ml after 24 hrs by agar diffusion method; in short: as §1
Proteus mirabilis [7] = experiment: Antimicrobial activity against Proteus mirabilis at 75 ug/ml after 24 hrs by agar diffusion method; in short: as §1
Proteus mirabilis [8] = experiment: Antimicrobial activity against Proteus mirabilis at 100 ug/ml after 24 hrs by agar diffusion method; in short: as §1
Staphylococcus aureus [9] = experiment: Antimicrobial activity against Staphylococcus aureus at 25 ug/ml after 24 hrs by agar diffusion method; in short: as §1
Staphylococcus aureus [10] = experiment: Antimicrobial activity against Staphylococcus aureus at 50 ug/ml after 24 hrs by agar diffusion method; in short: as §1
Staphylococcus aureus [11] = experiment: Antimicrobial activity against Staphylococcus aureus at 75 ug/ml after 24 hrs by agar diffusion method; in short: as §1
Staphylococcus aureus [12] = experiment: Antimicrobial activity against Staphylococcus aureus at 100 ug/ml after 24 hrs by agar diffusion method; in short: as §1
[13] = test system: Salmonella enterica subsp. enterica serovar Typhi str. CT18; experiment: Antimicrobial activity against Salmonella typhi at 25 ug/ml after 24 hrs by agar diffusion method
In short: (§2)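 Agar well diffusion: about 9 ml nutrient agar in 9 cm Petri plates, seeded with the test organism. Wells cut with a cork borer and loaded with test compound at 25–100 per ml; tetracycline as control. Plates incubated 24 h at 37 °C. Read-out is the average diameter of the inhibition zone around each well, in mm.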

[14] = test system: Salmonella enterica subsp. enterica serovar Typhi str. CT18; experiment: Antimicrobial activity against Salmonella typhi at 50 ug/ml after 24 hrs by agar diffusion method; in short: as §2
[15] = test system: Salmonella enterica subsp. enterica serovar Typhi str. CT18; experiment: Antimicrobial activity against Salmonella typhi at 75 ug/ml after 24 hrs by agar diffusion method; in short: as §2
[16] = test system: Salmonella enterica subsp. enterica serovar Typhi str. CT18; experiment: Antimicrobial activity against Salmonella typhi at 100 ug/ml after 24 hrs by agar diffusion method; in short: as §2

SMILES | zone of inhibition at 25 µg/mL (Proteus vulgaris [1]) [mm] | zone of inhibition at 50 µg/mL (Proteus vulgaris [2]) [mm] | zone of inhibition at 75 µg/mL (Proteus vulgaris [3]) [mm] | zone of inhibition at 100 µg/mL (Proteus vulgaris [4]) [mm] | zone of inhibition at 25 µg/mL (Proteus mirabilis [5]) [mm] | zone of inhibition at 50 µg/mL (Proteus mirabilis [6]) [mm] | zone of inhibition at 75 µg/mL (Proteus mirabilis [7]) [mm] | zone of inhibition at 100 µg/mL (Proteus mirabilis [8]) [mm] | zone of inhibition at 25 µg/mL (Staphylococcus aureus [9]) [mm] | zone of inhibition at 50 µg/mL (Staphylococcus aureus [10]) [mm] | zone of inhibition at 75 µg/mL (Staphylococcus aureus [11]) [mm] | zone of inhibition at 100 µg/mL (Staphylococcus aureus [12]) [mm] | zone of inhibition at 25 µg/mL [13] [mm] | zone of inhibition at 50 µg/mL [14] [mm] | zone of inhibition at 75 µg/mL [15] [mm] | zone of inhibition at 100 µg/mL [16] [mm]
COc1ccc([C@@H]2CN(C)[C@@]3(C(=O)Nc4ccccc43)[C@]23CCc2c([nH]c4ccccc24)C3=O)cc1 | 11 | 13 | 18 | 20 | 9 | 13 | 16 | 21 | 12 | 14 | 17 | 20 | 12 | 14 | 18 | 21
CN1C[C@@H](c2ccc([N+](=O)[O-])cc2)[C@@]2(CCc3c([nH]c4ccccc34)C2=O)[C@]12C(=O)c1cccc3cccc2c13 | 13 | 22 | 27 | > 40 | 9 | 13 | 17 | 21 | 9 | 16 | 21 | 31 | 11 | 14 | 18 | 25
Cc1ccc([C@@H]2CN(C)[C@@]3(C(=O)Nc4ccccc43)[C@]23CCc2c([nH]c4ccccc24)C3=O)cc1 | 12 | 16 | 18 | 21 | 11 | 14 | 16 | 18 | 9 | 13 | 16 | 20 | 9 | 12 | 14 | 16
CN1C[C@@H](c2ccccc2)[C@@]2(CCc3c([nH]c4ccccc34)C2=O)[C@]12C(=O)Nc1ccccc12 | 12 | 16 | 20 | 26 | 9 | 12 | 14 | 16 | 11 | 13 | 16 | 18 | 9 | 11 | 13 | 18
CN1C[C@@H](c2ccc(Cl)cc2)[C@@]2(CCc3c([nH]c4ccccc34)C2=O)[C@]12C(=O)Nc1ccccc12 | 9 | 18 | 24 | 26 | 13 | 15 | 18 | 22 | 9 | 14 | 18 | 21 | 11 | 15 | 17 | 18
CN(C)[C@@H]1C(O)=C(C(N)=O)C(=O)[C@@]2(O)C(O)=C3C(=O)c4c(O)cccc4[C@@](C)(O)[C@H]3C[C@@H]12 [TETRACYCLINE] | 18 | 24 | 28 | > 40 | 18 | 24 | 28 | > 40 | 22 | 24 | 28 | > 40 | 18 | 22 | 28 | > 40
